Assay outcomes deposited in PubChem by several laboratories.
MC4R barr agon: MC4R agonists recruiting beta-arrestin, primary screen, cell-based, luminescence, agonist arm of biased-ligand search | Melanocortin receptor 4 (Homo sapiens), P32245 | U2OS MC4R beta-arrestin complementation; percent of melanotan II response, DMSO zero | activation, % at 8.9 µM | 360,000 compounds, 0.98% hits | AID 540308, 2011;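 active = activation above a per-plate cutoff, the mean activation of sample wells on that plate plus 3 SD, cut at about 8% in these data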
MC4R antagonist: MC4R antagonists of cAMP signaling, primary screen, cell-based, TR-FRET, antagonist arm of biased-ligand search; inhibition, % at 6.5 µM; MC4R-expressing cells, MTII-stimulated cAMP, LANCE TR-FRET; AID 540295, 2011; 360,000 compounds, 0.48% hits;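 active = inhibition above its plate's cutoff, the mean of tested wells on that plate plus 3 SD, cut at about 29% in these data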;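 note: 0% = Melanotan II alone and 100% = Melanotan II plus saturating MCL0020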
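System: U2OS-MC4R stable cell line; Technique: Eu-cAMP/anti-cAMP TR-FRET, emission 671 nm; Repeats: single well per compound; Also added: Melanotan II; Dosing: one concentration, 6.5 µM nominal; Schedule: 30-min compound, 1-h challenge, 1-h detection, room temperature.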
NTR1 ag: agonists of human NTR1, primary screen, imaging, U2OS cells, beta-arrestin-GFP, high content | Neurotensin receptor type 1 (Homo sapiens), P30989 | NTR1-U2OS beta-arrestin-GFP spot imaging, agonist mode | activation, % at 20 µM | 330,000 compounds, 0.17% hits;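 active = activation at or above 40% of the spot to cytoplasm intensity ratio, with at least 20 cells analyzed; inconclusive = wells under 20 cells, flagged as cytotoxic or low count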;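 note: 0% = DMSO without peptide and 100% = 100 nM NTR1 peptide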
Target sequence (P30989 whole entry, looked up): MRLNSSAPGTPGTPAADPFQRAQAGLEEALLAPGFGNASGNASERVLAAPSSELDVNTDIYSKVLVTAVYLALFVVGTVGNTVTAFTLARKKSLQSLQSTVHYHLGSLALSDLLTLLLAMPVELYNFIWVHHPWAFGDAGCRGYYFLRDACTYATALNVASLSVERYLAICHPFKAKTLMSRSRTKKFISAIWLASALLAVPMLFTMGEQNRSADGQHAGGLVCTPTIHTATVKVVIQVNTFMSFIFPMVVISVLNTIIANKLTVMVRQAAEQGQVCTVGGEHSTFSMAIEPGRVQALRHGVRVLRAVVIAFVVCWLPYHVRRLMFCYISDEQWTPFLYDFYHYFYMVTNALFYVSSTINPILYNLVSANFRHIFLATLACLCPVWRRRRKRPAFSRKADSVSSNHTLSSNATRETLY
AI-2 QS mod: Vibrio harveyi AI-2 quorum sensing modulators, primary screen, JMH597 strain, luminescence/OD600 ratio; Vibrio harveyi JMH597 AI-2 luminescence/OD600 ratio, 9 h; active compounds read low; strain lacks LuxN and CqsS sensors; 0 = neutral-control median; activity change, % at 7.5 µM; 300,000 compounds, 0.4% hits; in the data active = activity change below about -75%, passing the limit was not always enough; inconclusive = no clear call, values can overlap the other calls;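 note: luminescence divided by OD600 gain over 9 h not by final OD600 alone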
JMH597 growth: Vibrio harveyi growth inhibition, confirmation, counter-screen for AI-2 quorum sensing project, JMH597 strain, OD600 absorbance. 750 compounds, 1% hits. shares compounds with AI-2 QS mod. growth inhibition, % at 7.5 µM. 9 h; lacks LuxN and CqsS sensors. AID 2726, 2010;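 active = every replicate shows growth inhibition above 50%; inconclusive = at least half, but not all, replicates pass that cutoff; inactive = fewer than half of replicates pass it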
BB721 lum counter: luminescence inhibition in constitutive-on V. harveyi, confirmation, counter-screen for LuxS inhibitor project, strain BB721, luminescence readout. inhibition, % at 7.5 µM. Vibrio harveyi BB721 luminescence, 9 h. AID 2727, 2010. 750 compounds, 95% hits. shares compounds with AI-2 QS mod;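 active = inhibition above about 80% in every replicate, not just on average, limit read from the data; inconclusive = at least half of replicates past the limit, but not all; inactive = fewer than half of replicates past the limit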
BB721 growth rt: growth inhibition of V. harveyi BB721, confirmation, cytotoxicity control for AI-2 quorum sensing inhibitors, strain BB721, absorbance OD600; growth inhibition, % at 7.5 µM; shares compounds with AI-2 QS mod; 750 compounds, 3% hits; Vibrio harveyi BB721 growth, 9 h;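 active = every replicate shows growth inhibition above 50%; inconclusive = at least half but not all replicates above 50% inhibition; inactive = under half of replicates above 50% inhibition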
AI-2 QS JMH597: Vibrio harveyi AI-2 signaling luminescence modulation – JMH597 strain, confirmation; Vibrio harveyi JMH597 AI-2 quorum sensing luminescence, 9 h; luxN and CqsS knockout, AI-2 only; shares compounds with AI-2 QS mod; 750 compounds, 97% hits; inhibition, % at 7.5 µM; AID 2736, 2010;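 active = every replicate shows more than 75% inhibition of signal versus neutral control wells; inconclusive = half to three quarters of replicates exceed 75% inhibition; inactive = fewer than half of replicates exceed 75% inhibition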
Active calls of the source: *; ? = inconclusive; . = no result shown. Rows were chosen to be rich in hits. Some 1.8% of all compounds tested hit in one or more screens of this group.

SMILES	MC4R barr agon	MC4R antagonist	NTR1 ag	AI-2 QS mod	JMH597 growth	BB721 lum counter	BB721 growth rt	AI-2 QS JMH597
COC(=O)c1ccc(N/C=C/C(=O)c2ccccc2)cc1	1	19	0	-9	.	.	.	.
Cc1ccc(Oc2ccc(NC(=O)c3ccco3)cc2)cc1	2	7	0	-97*	43	100*	?	100*
O=C(/C=C/c1ccccc1Cl)Nn1cnc2ccccc2c1=O	-1	1	-2	-78*	19	96*	0	98*
O=C(Nc1ccccc1F)C1CC1c1ccccc1 (stereo not given)	-1	0	1	-84*	2	92*	-27	93*
O=C(Cc1ccc(Cl)cc1)Nc1ccc(S(=O)(=O)Nc2ncccn2)cc1	-1	2	0	-92*	17	98*	28	99*
C=CCn1c(CCNC(=O)c2ccc(Cl)c(Cl)c2)nnc1SCCOc1ccc(OC)cc1	6	10	6	-84*	61	90*	37	94*
N#Cc1nc(-c2ccc(F)cc2)oc1NCc1ccccc1	1	8	1	-96*	20	95*	15	97*
O=C(NCCC1CCCCN1S(=O)(=O)c1ccc(F)cc1)C(=O)NCc1ccccn1 (stereo not given)	-1	-1	-1	18	.	.	.	.
CC1CCN(C(=O)C2CCN(S(=O)(=O)c3ccc(-n4cnnn4)cc3)CC2)CC1	1	1	1	21	.	.	.	.
CSc1cccc(NC(=O)NCc2cccc(CNC(=O)Nc3cccc(SC)c3)c2)c1	-3	12	5	7	.	.	.	.
NS(=O)(=O)c1cccc(NC(=O)CSc2ncnc3ccccc23)c1	1	-6	-1	-82*	5	85*	8	92*
O=C(COc1ccc(NC(=O)c2ccccc2)cc1)c1ccccc1	1	0	-1	6	.	.	.	.
Cc1ccsc1C(=O)NCCc1c[nH]c2ccccc12	-1	-8	0	-82*	5	92*	-6	94*
CCOc1ccccc1OCCCC(=O)ON=C(N)c1ccccc1	-1	0	-2	.	.	.	.	.
C=CCOC(=O)/C(=C/c1cccc2ccccc12)NC(=O)c1ccccc1	1	-2	1	-18	.	.	.	.
O=C(CCC1CCCCC1)Nc1ccccc1O	-1	-2	0	-85*	24	94*	24	94*
CCc1ccc2[nH]c(C(=O)N(C)c3ccc(F)cc3F)cc2c1	3	5	2	7	.	.	.	.
Cc1ccc(C2(C)NC(=O)N(CC(=O)Nc3ccc4c(c3)OCO4)C2=O)cc1 (stereo not given)	-2	-3	0	-95*	11	97*	51	98*
O=C(Nc1cccc(Cl)c1)OCCOc1ccccc1	-2	-2	.	-87*	8	92*	-6	92*
O=C(Nc1ccc(Cl)cc1)Nn1cnc2ccccc2c1=O	0	-4	0	-98*	2	100*	-13	100*
Cc1ccccc1C(=O)OCc1nnc(-c2ccc(Cl)cc2)o1	-1	0	1	?	-1	91*	-12	93*
CC(C)c1ccc(S(=O)(=O)N2CCN(C(=S)NCc3ccco3)CC2)cc1	0	6	-2	-96*	32	100*	-39	100*
Cc1ccc(Cl)cc1Nc1nc(-c2sc(NC(=O)c3ccco3)nc2C)cs1	0	17	-1	17	.	.	.	.
C#CCN(Cc1ccco1)C(=O)c1cc(COc2cccc3cccnc23)on1	-1	4	.	.	.	.	.	.
CSc1nc2ccc(NC(=O)CS(=O)(=O)c3ccccc3)cc2s1	1	10	.	.	.	.	.	.
SMILES	MC4R barr agon	MC4R antagonist	NTR1 ag	AI-2 QS mod	JMH597 growth	BB721 lum counter	BB721 growth rt	AI-2 QS JMH597
O=C(NCCc1c[nH]c2ccccc12)C(=O)c1c[nH]c2ccccc12	-2	3	2	-90*	25	96*	6	97*
Cc1cc(C)nc(N/N=C/c2ccccc2)n1	-3	1	-1	15	.	.	.	.
CC(Oc1ccccc1)C(=O)Nc1ccc(S(=O)(=O)NCC2CCCO2)cc1 (stereo not given)	-1	4	0	?	29	97*	-18	100*
O=C(CCCn1nnc(-c2cccnc2)n1)c1ccc(F)cc1	0	10	-1	-80*	0	92*	-11	95*
CCCN(Cc1nnc(-c2cccs2)o1)C(=O)CN1C(=O)NC2(CCCCC2)C1=O	-1	-2	0	.	.	.	.	.
O=C(NCCOc1ccccc1F)C1CC(=O)N(c2ccc3c(c2)OCCO3)C1 (stereo not given)	-1	6	-2	.	.	.	.	.
O=C(CCN1C(=O)CSC1=O)Nc1ccc(Br)cc1	-2	2	-2	-80*	13	13	9	9
O=C(CN1C(=O)CNC1=O)Nc1cc(Cl)cc(Cl)c1	-2	-1	0	.	.	.	.	.
COC(=O)c1ccc2c(=O)[nH]c(CN3c4ccccc4CC3C)nc2c1 (stereo not given)	-2	1	0	29	.	.	.	.
C[C@@H](O)CNC(=O)c1[nH]cnc1C(=O)N[C@H](C)c1ccccc1	0	1	.	.	.	.	.	.
O=C(Nc1ccc(-c2noc(CCc3ccccc3)n2)cc1)c1ccco1	-2	6	5	-81*	50	91*	93*	93*
O=C(COc1ccccc1)NCC(=O)N1CCCC1	0	-2	0	1	.	.	.	.
COc1ccc2nc(C)cc(SCC(=O)NNC(=O)COc3cccc4ccccc34)c2c1	1	-1	13	24	.	.	.	.
NC[C@H](Cc1ccccc1)NCCCCC1CCCCC1	2	6	3	.	.	.	.	.
O=C(NCCc1c[nH]c2ccccc12)c1ccc(F)cc1F	-1	4	0	-82*	15	95*	12	97*
